The results in this text go back to ChEMBL document CHEMBL1146542, “Cytotoxic flavone analogues of vitexicarpin, a constituent of the leaves of Vitex negundo” (J Nat Prod, 2003).

For data set [1], the system named is LNCaP. The data set is described as follows: Cytotoxicity against human LNCAP cells. Type of data set: functional. As to conditions: read-out: ED50 (the source's name).
A short description of data set [2]: Cytotoxicity against HUVEC. The following applies: human, read-out: ED50 (the source's name). Type of data set: cell-based.
The subject of data set [3] is Lu1. The data set is described as follows: Cytotoxicity against human Lu1 cells. Format: functional. As to conditions: read-out: ED50 (the source's name).
In data set [4] the test system is KB. Briefly: Cytotoxicity against human KB cells. Format: functional. As to conditions: read-out: ED50 (the source's name).
The next data set relates to Col2. The data set is described as follows: Cytotoxicity against human Col2 cells. As to conditions: read-out: ED50 (the source's name). Type of data set: functional.
The nature of data set [5]: Cytotoxicity against human telomerase reverse transcriptase expressing RPE1 cells. Format: cell-based, TERT-RPE1. As to conditions: read-out: ED50 (the source's name).
In data set [6] the test system is KB. Briefly: Inhibition of human KB cells propagated in hollow fibers via subcutaneous site of NCr nu/nu mouse at 10 to 40 mg/kg, ip once daily after 7 days of implantation relative to control. Format: functional. The following applies: dose mg/kg 10-40. The procedure, abridged:
(§1)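 Hollow fiber assay in mice with KB, LNCaP and Lu1 cells, with fibers placed at intraperitoneal and subcutaneous sites. Compound given ip at 10, 20 and 40 mg/kg. Read-out was percent growth inhibition of the cells at each site versus control, and body weight of the mice was monitored.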

For a further data set, the system named is P388. Briefly: In vivo growth inhibition of mouse P388 cells at 135 mg/kg, ip relative to control. Format: functional. The following applies: route intraperitoneal. Put shortly: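 Mouse P-388 leukemia model run under a standard protocol. Compound given intraperitoneally at 135 mg/kg/injection, and activity was expressed as T/C value (%).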
Data set [7] deals with LNCaP. The data set is described as follows: Inhibition of human LNCAP cells propagated in hollow fibers via intraperitoneal site of NCr nu/nu mouse at 10 to 40 mg/kg, ip once daily after 7 days of implantation relative to control. Type of data set: functional. The following applies: dose mg/kg 10-40. Put shortly: as §1
Data set [8] has as its system LNCaP. Briefly: Inhibition of human LNCAP cells propagated in hollow fibers via subcutaneous site of NCr nu/nu mouse at 10 to 40 mg/kg, ip once daily after 7 days of implantation relative to control. Type of data set: functional. The following applies: dose mg/kg 10-40. Put shortly: as §1
Data set [9] relates to Lu1. Briefly: Inhibition of human Lu1 cells propagated in hollow fibers via intraperitoneal site of NCr nu/nu mouse at 10 to 40 mg/kg, ip once daily after 7 days of implantation relative to control. Type of data set: functional, organism-based. The procedure, abridged: as §1
The subject of data set [10] is Lu1. Briefly: Inhibition of human Lu1 cells propagated in hollow fibers via subcutaneous site of NCr nu/nu mouse at 10 to 40 mg/kg, ip once daily after 7 days of implantation relative to control. Format: functional. The following applies: dose mg/kg 10-40. The procedure, abridged: as §1

Each structure is given as a SMILES string. Values after ≈ are worked out from the molar mass of the structure shown. Active and inactive are the calls of the source. The rule behind the calls is not given here. A value given as a limit tells only on which side of the number the result lay.

Take `CCCC(=O)Oc1cc(-c2oc3cc(OC)c(OC)c(OC(=O)CCC)c3c(=O)c2OC)ccc1OC`: the EC50 with LNCaP [1] came out at 0.8 mg/L (≈ 1.55 µM); in the data set with Lu1 [3], 1.7 mg/L (≈ 3.3 µM); in the data set with KB [4], 0.5 mg/L (≈ 0.972 µM); in the data set on Col2, 11.7 mg/L (≈ 22.7 µM). Besides, the CC50 in data set [2] is greater than 20 mg/L; in data set [5], 0.6 mg/L (≈ 1.17 µM).

Consider `COc1ccc(-c2oc3cc(OC)c(OC)c(OC(C)=O)c3c(=O)c2OC)cc1OC(C)=O`, for which the EC50 in the data set on LNCaP [1] was 0.1 mg/L (≈ 0.218 µM); in the data set with Lu1 [3], 0.7 mg/L (≈ 1.53 µM); in the data set with KB [4], 0.2 mg/L (≈ 0.436 µM); in the data set on Col2 it was 15.9 mg/L (≈ 34.7 µM). Moreover, the results for the CC50 in data set [2] and in [5] were 0.1 mg/L (≈ 0.218 µM) and 0.4 mg/L (≈ 0.873 µM), respectively.

Regarding `COc1ccc(-c2oc3cc(OC)c(OC)c(O)c3c(=O)c2OC)cc1O` [CASTICIN], the EC50 with LNCaP [1] is 0.5 mg/L (≈ 1.34 µM); in the data set with Lu1 [3], 0.8 mg/L (≈ 2.14 µM); with KB [4] it was 0.2 mg/L (≈ 0.534 µM); with Col2, 12.7 mg/L (≈ 33.9 µM). For the same compound, the CC50 in data set [2] stood at 0.6 mg/L (≈ 1.6 µM); in data set [5], 0.2 mg/L (≈ 0.534 µM).

As for `C=CCCC(=O)Oc1cc(-c2oc3cc(OC)c(OC)c(OC(=O)CCC=C)c3c(=O)c2OC)ccc1OC`, the EC50 is 0.7 mg/L (≈ 1.3 µM) in the data set with LNCaP [1], 1.4 mg/L (≈ 2.6 µM) in the data set with Lu1 [3], 0.6 mg/L (≈ 1.11 µM) with KB [4] and 15 mg/L (≈ 27.9 µM) in the data set on Col2. In addition, the figures for the CC50 in data set [2] and in [5] were 5.5 mg/L (≈ 10.2 µM) and 0.6 mg/L (≈ 1.11 µM), respectively.

As to `COc1ccc(-c2oc3cc(OC)c(OC)c(O)c3c(=O)c2OC)cc1OC(=O)c1ccccc1`, the EC50 in the data set with LNCaP [1] was greater than 20 mg/L; in the data set on Lu1 [3] it was 16.5 mg/L (≈ 34.5 µM); with KB [4], greater than 20 mg/L; in the data set with Col2, greater than 20 mg/L. The CC50 is 20 mg/L (≈ 41.8 µM) in data set [2] and 3.6 mg/L (≈ 7.52 µM) in [5].

In the case of `COc1ccc(-c2oc3cc(OC)c(OC)c(OC)c3c(=O)c2OC)cc1OC` [HEXAMETHOXYFLAVONE], the EC50 with LNCaP [1], in the data set with Lu1 [3], in the data set on KB [4] and in the data set on Col2 was greater than 20 mg/L each time. The CC50 in data set [2] and in data set [5] was greater than 20 mg/L each time.

The term T/C denotes the ratio of treated to control. As to `CCCCCC(=O)Oc1cc(-c2oc3cc(OC)c(OC)c(OC(=O)CCCCC)c3c(=O)c2OC)ccc1OC`, the EC50 in the data set on LNCaP [1] is 0.5 mg/L (≈ 0.876 µM); with Lu1 [3], 0.7 mg/L (≈ 1.23 µM); in the data set on KB [4], 0.5 mg/L (≈ 0.876 µM); with Col2, greater than 20 mg/L. In addition, the CC50 turned out to be 11.1 mg/L (≈ 19.5 µM) in data set [2] and 0.4 mg/L (≈ 0.701 µM) in data set [5]. The “inhibition (INH)” value in the data set with KB [6], with LNCaP [7], in the data set on LNCaP [8] and with Lu1 [10] was 0% throughout. The T/C in the data set on P388 came out at 100%. Further, the outcome in the data set on Lu1 [9] was inactive.

For `COc1ccc(-c2oc3cc(OC)c(OC)c(OC(=O)c4ccccc4)c3c(=O)c2OC)cc1OC(=O)c1ccccc1`, the EC50 in the data set with LNCaP [1] was greater than 20 mg/L; with Lu1 [3], 6.5 mg/L (≈ 11.2 µM); in the data set on KB [4] it was greater than 20 mg/L; in the data set on Col2, greater than 20 mg/L. In addition, the CC50 in data set [2] is greater than 20 mg/L; in data set [5], 4.3 mg/L (≈ 7.38 µM).

Turning to `CCC(=O)Oc1cc(-c2oc3cc(OC)c(OC)c(OC(=O)CC)c3c(=O)c2OC)ccc1OC`, the EC50 is 0.4 mg/L (≈ 0.822 µM) with LNCaP [1], 1 mg/L (≈ 2.06 µM) in the data set on Lu1 [3], 0.6 mg/L (≈ 1.23 µM) in the data set on KB [4] and greater than 20 mg/L in the data set on Col2. Moreover, the CC50 in [2] amounted to 6.5 mg/L (≈ 13.4 µM); in [5] it was 0.5 mg/L (≈ 1.03 µM).
